Results on five molecules are retold here after publication PMC8109618 (Bioorganic & medicinal chemistry, 2020).

A value given as a limit tells only on which side of the number the result lay.

In one assay the target is FXa (Homo sapiens, UniProt P00742). Put plainly: Direct inhibition of FXa, chromogenic substrate. In kind it is biochemical. The settings on record: not shown. A digest of the protocol: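 Human plasma FXa was held as stock in 20 mM Tris-HCl, pH 7.4, 100 mM NaCl, 2.5 mM CaCl2, 0.1% PEG8000, 0.02% Tween80. […] Percent inhibition came from the ratio of proteolytic activity with versus without test compound.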

Assay [1] concerns the target T1, hFXIa (Homo sapiens, UniProt P03951). Briefly: Direct inhibition of hFXIa, chromogenic substrate. Format: biochemical. The settings on record: for selectivity for hFXIa over FXa and trypsin: based on inhibition at >200 μM.
In another assay the target is T2, trypsin (Bos taurus, UniProt P00760).
T2 sequence (P00760 24-246): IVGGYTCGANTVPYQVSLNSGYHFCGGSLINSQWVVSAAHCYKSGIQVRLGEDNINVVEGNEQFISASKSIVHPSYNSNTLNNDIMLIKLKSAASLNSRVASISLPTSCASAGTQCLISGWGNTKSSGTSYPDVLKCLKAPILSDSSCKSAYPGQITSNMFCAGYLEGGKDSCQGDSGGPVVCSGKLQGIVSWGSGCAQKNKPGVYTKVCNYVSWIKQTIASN
Put plainly: Direct inhibition of trypsin, chromogenic substrate. Format: biochemical, bovine. The conditions noted are these: not shown. A digest of the protocol:
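Bovine trypsin was held as stock in 50 mM Tris-HCl, pH 7.4, 150 mM NaCl, 0.1% PEG8000, 0.02% Tween80. The assay used 2.5 ng/ml enzyme with 80 μM S-2222 (in-well) at 37 °C, pH 7.4. Percent inhibition was calculated from the ratio of activity with versus without test compound.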

Another assay has as its target hFXIa–DEGR (Homo sapiens, UniProt P03951). Briefly: Fluorescence titration of active site dansylated hFXIa. Format: binding.
In assay [2] the target is T1, hFXIa. Format: biochemical. A digest of the protocol:
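Human plasma FXIa. The initial rate of S-2366 ([…]) hydrolysis was taken from the linear A405 rise, with under 10% substrate consumed. S-2366 was varied from 0.03 to 2 mM at a fixed test compound concentration. Buffer was 50 mM Tris-HCl pH 7.4 with 150 mM NaCl, 0.1% PEG8000 and 0.02% Tween80, at 37 °C. KM and VMAX came from a nonlinear hyperbolic Michaelis–Menten fit.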

Assay [3] addresses T1, hFXIa. Put plainly: Analytical ultracentrifugation of hFXIa–inhibitor complex. The conditions noted are these: 100 μM inhibitor, 20 °C; dimeric form, same as hFXIa alone.

T1 sequence (P03951 388-625 limits assumed): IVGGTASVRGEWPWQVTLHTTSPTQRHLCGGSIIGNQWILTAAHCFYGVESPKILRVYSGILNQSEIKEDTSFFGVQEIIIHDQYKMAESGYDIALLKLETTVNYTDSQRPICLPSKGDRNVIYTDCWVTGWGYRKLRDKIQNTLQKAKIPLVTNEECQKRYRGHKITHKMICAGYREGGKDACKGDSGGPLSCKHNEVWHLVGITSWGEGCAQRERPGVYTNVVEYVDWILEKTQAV
T1 sequence (P03951 19-387 partner limits assumed): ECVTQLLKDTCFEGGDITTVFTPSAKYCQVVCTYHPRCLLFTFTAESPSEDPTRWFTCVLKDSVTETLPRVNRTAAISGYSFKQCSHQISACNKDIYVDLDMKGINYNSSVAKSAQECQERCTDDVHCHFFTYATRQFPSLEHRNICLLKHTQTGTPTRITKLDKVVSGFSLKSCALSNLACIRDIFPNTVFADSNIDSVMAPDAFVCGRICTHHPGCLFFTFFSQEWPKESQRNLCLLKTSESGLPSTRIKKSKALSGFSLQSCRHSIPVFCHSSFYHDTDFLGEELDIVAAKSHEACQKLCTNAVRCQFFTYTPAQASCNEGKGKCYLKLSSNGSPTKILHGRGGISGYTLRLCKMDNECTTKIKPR
FXa, sequence (P00742 235-488 limits assumed): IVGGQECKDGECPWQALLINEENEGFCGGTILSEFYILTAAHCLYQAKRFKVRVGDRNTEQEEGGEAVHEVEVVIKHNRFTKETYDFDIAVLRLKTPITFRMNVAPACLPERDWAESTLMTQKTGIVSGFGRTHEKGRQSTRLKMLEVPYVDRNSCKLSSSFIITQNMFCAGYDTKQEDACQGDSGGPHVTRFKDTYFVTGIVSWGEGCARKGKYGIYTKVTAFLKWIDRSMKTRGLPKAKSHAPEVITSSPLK
FXa, sequence (P00742 41-179 partner limits assumed): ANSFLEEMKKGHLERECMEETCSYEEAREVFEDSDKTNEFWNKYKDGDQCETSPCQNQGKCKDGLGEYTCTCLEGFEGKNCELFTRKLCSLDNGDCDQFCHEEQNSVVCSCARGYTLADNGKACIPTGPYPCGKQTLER
hFXIa–DEGR, sequence (P03951 388-625 limits assumed): as the sequence (P03951 388-625 limits assumed) above
hFXIa–DEGR, sequence (P03951 19-387 partner limits assumed): as the sequence (P03951 19-387 partner limits assumed) above

As for `O=c1c2ccccc2nc(-c2ccc(OS(=O)(=O)[O-])cc2)n1CCCCCCCCCCn1c(-c2ccc(OS(=O)(=O)[O-])cc2)nc2ccccc2c1=O.[Na+].[Na+]` [Inhibitor 20S], on FXa, the “concentration at which FXa is inhibited” value is over 200 µM. Also, the “selectivity for hFXIa over FXa and trypsin” value at hFXIa [1] is recorded as over 25 fold. The “concentration at which trypsin is inhibited” value on trypsin was over 200 µM.

In the case of `O=c1c2ccccc2nc(-c2ccc(OS(=O)(=O)[O-])cc2)n1CCCCCCCCCCCn1c(-c2ccc(OS(=O)(=O)[O-])cc2)nc2ccccc2c1=O.[Na+].[Na+]` [Inhibitor 21S], the “concentration at which FXa is inhibited” value at FXa was over 200 µM. Besides, the “selectivity for hFXIa over FXa and trypsin” value on hFXIa [1] is over 25 fold. Moreover, the “concentration at which trypsin is inhibited” value at trypsin is over 200 µM.

`O=c1[nH]c(-c2ccc(OS(=O)(=O)[O-])cc2)nc2ccccc12.[Na+]` [Inhibitor 2S]: the “fold higher KD than the next compound” value on hFXIa–DEGR (2S vs 18S, 18S vs 19S) is ~ 3.2 fold.

As for `O=c1c2ccccc2nc(-c2ccc(OS(=O)(=O)[O-])cc2)n1CCCCCCCCCn1c(-c2ccc(OS(=O)(=O)[O-])cc2)nc2ccccc2c1=O.[Na+].[Na+]` [Inhibitor 19S], the mechanism of inhibition result on hFXIa [2] (KM invariant, VMAX decreased) is recorded as “non-competitive”. On hFXIa [2] (at 120 μM inhibitor, pH 7.4, 37 °C), the VMAX is listed as 9.7±0.37 mAU/min. For the same molecule, on hFXIa [3], the “sedimentation coefficient s of hFXIa–inhibitor complex” value is on record as 6.6 S. Besides, the “n (Hill coefficient)” value on hFXIa–DEGR (250 nM FXIa–DEGR, pH 7.4, 37 °C) is 5.0±0.4.

In the case of `O=c1c2ccccc2nc(-c2ccc(OS(=O)(=O)[O-])cc2)n1CCCCCn1c(-c2ccc(OS(=O)(=O)[O-])cc2)nc2ccccc2c1=O.[Na+].[Na+]` [Inhibitor 11S], the “increase in potency as compared to the monomeric fragment” value at hFXIa [1] (IC50 ratio vs monomer 2S) is ~ 7 fold.
